Source: ChEMBL document CHEMBL1129597, “2-[2'-(Dimethylamino)ethyl]-1,2-dihydro- 3H-dibenz[de,h]isoquinoline-1,3-diones with substituents at positions 4, 8, 9, 10, and 11. Synthesis, antitumor activity, and quantitative structure-activity relationships” (J Med Chem, 1996)

What was measured:
A549 = experiment: Activity against A549 cancer cell line.; assay type: functional, cell-based; conditions: Homo sapiens
WiDr [1] = experiment: Compound was tested for antitumor activity against The compound tested for activity against Human colon carcinoma, Multi Drug resistant(MDR) WiDr - cell line.; assay type: functional, cell-based
WiDr (Homo sapiens) = experiment: Compound was tested for antitumor activity against The compound tested for activity against Human colon carcinoma sensitive WiDr cell line.
OVCAR-3 [2] = experiment: Compound was tested for antitumor activity against. Human ovarian (OVCAR-3) cell lines.; assay type: functional, cell-based
MCF7 [3] = experiment: Antitumor activity against human mammary carcinoma sensitive […] breast cell line.; assay type: functional, cell-based
UACC-375 = experiment: Antitumor activity against human melanoma UACC375 cell line.; assay type: functional, cell-based
Summary of the method: (§1)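 Cultured human tumor cells (melanoma UACC375, ovarian OVCAR3) under continuous drug exposure. Growth was read by sulforhodamine or MTT assay. Five concentrations per analogue, six determinations per concentration. IC50 values were derived from these.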

[4] = The quotient of the IC50 in the myocytes divided by the mean IC50 in the three cell lines; assay type: functional
Summary of the method: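 Calculated index: the myocyte IC50 divided by the mean IC50 across three tumor lines (sensitive L1210, melanoma UACC375, ovarian OVCAR3).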

MCF7 [5] = experiment: Compound was tested for antitumor activity against Human mammary carcinoma Doxorubicin resistant […] breast cell line.; assay type: functional, cell-based
L1210 [6] = experiment: Compound was tested for antitumor activity against Murine leukemia cell line (L1210).; assay type: functional, cell-based; conditions: Mus musculus
Summary of the method: (§2)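 Murine L1210 leukemia cells, sensitive or MDR subline, in culture. Continuous drug exposure during MTT assay. Five concentrations per analogue, six determinations per concentration. The IC50 was derived.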

L1210 [7] = experiment: Antitumor activity against sensitive L1210 murine leukemia cell lines.; assay type: functional, cell-based; conditions: Mus musculus; summary of the method: as §2
MCF7 [8] = experiment: Antitumor activity against human mammary carcinoma mitoxantrone-resistant […] breast cell line.; assay type: functional, cell-based
Rattus norvegicus = organism: Rattus norvegicus; experiment: Cardiotoxicity measured by the ATP/protein ratio compared with untreated controls using neonatal rat heart myocyte assay.; assay type: functional; set-up: Cardiotoxicity: unit not given here
Summary of the method: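 Neonatal rat heart myocytes exposed to drug for 1 h. The ATP/protein ratio was measured versus untreated control myocytes. IC50 is the concentration reducing this ratio to 50% of control.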

WiDr [9] = experiment: Activity against human colon carcinoma multi drug resistant (MDR)-WiDr cell line.; assay type: functional, cell-based
WiDr [10] = experiment: Activity against human colon carcinoma sensitive WiDr cell line.; assay type: functional, cell-based
L1210 [11] = experiment: Antitumor activity against murine leukemia L1210 cell line.; assay type: functional, cell-based; conditions: Mus musculus; summary of the method: as §2
OVCAR-3 [12] = experiment: Antitumor activity against human ovarian OVCAR-3 cell lines.; assay type: functional, cell-based; summary of the method: as §1
MCF7 [13] = experiment: Antitumor activity against human mammary carcinoma doxorubicin-resistant […] breast cell line.; assay type: functional, cell-based
[14] = (§3) Percent increase in life span when given at a dose in P388 leukemia cells of mice; assay type: functional
Summary of the method: (§4)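 P388 leukemia in mice, standard NCI protocol: 10^6 leukemia cells given ip; compound given ip in equal doses on days 1, 5 and 9. Highest dose used was 10% below the LD10 for acute toxicity in that mouse species. %ILS = 100 × (treated life span − control life span)/control life span, reported at the highest nontoxic dose.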

MCF7 [15] = experiment: Compound was tested for antitumor activity against Human mammary carcinoma sensitive cell line ([…] breast).; assay type: functional, cell-based
WiDr [16] = experiment: The compound tested for activity againstHuman colon carcinoma sensitive WiDr cell line.; assay type: functional, cell-based; conditions: Homo sapiens
Mus musculus [17] = organism: Mus musculus; experiment: as §3; assay type: functional; summary of the method: as §4
Mus musculus [18] = organism: Mus musculus; experiment: Percent increase in life span when given at a dose in P388 leukemia cells of mice (Positive control for compounds 15,34 and amonafide); assay type: functional; summary of the method: as §4
Mus musculus [19] = organism: Mus musculus; experiment: Percent increase in life span when given at a dose in P388 leukemia cells of mice (Positive control for compound 44); assay type: functional; summary of the method: as §4

Structure (SMILES) | IC50 (A549) | IC50 (MCF7 [3]) | IC50 (UACC-375) | Toxicity ratio [4] | IC50 (L1210 [7]) | IC50 (MCF7 [8]) | IC50 (Rattus norvegicus) | IC50 (WiDr [9]) | IC50 (WiDr [10]) | IC50 (L1210 [11]) | IC50 (OVCAR-3 [12]) | IC50 (MCF7 [13]) | further results
CN(C)CCN1C(=O)c2c(Cl)ccc3cc4ccccc4c(c23)C1=O | 12 nM | 50 nM | 332 nM | 5.2 | 10 nM | 60 nM | 900 nM | – | – | – | – | – | IC50 (WiDr [1]): 190 nM; IC50 (WiDr (Homo sapiens)): 90 nM; IC50 (OVCAR-3 [2]): 180 nM; IC50 (MCF7 [5]): 85 nM; IC50 (L1210 [6]): 15 nM
CN(C)CCN1C(=O)c2cccc3cc4ccc(O)cc4c(c23)C1=O | 1.7 nM | 5.8 nM | 1220 nM | >23 | 189 nM | 17 nM | > 27000 nM | 240 nM | 17 nM | 540 nM | 2130 nM | 35 nM | –
CN(C)CCN1C(=O)c2cccc3cc4c(O)cccc4c(c23)C1=O | 60 nM | 83 nM | 270 nM | 15 | 108 nM | 120 nM | 2950 nM | 900 nM | 130 nM | 67 nM | 216 nM | 230 nM | –
CN(C)CCN1C(=O)c2cccc3cc4ccc(F)cc4c(c23)C1=O | 4.8 nM | 15 nM | 16 nM | 45.6 | 8.1 nM | 12 nM | 456 nM | 13 nM | 17 nM | – | 6.7 nM | 25 nM | –
CN(C)CCN1C(=O)c2cccc3cc4ccc(C#N)cc4c(c23)C1=O | 2.2 nM | 13 nM | 10 nM | 9 | 15 nM | 12 nM | 105 nM | 16 nM | 11 nM | 13 nM | 12 nM | 20 nM | –
CN(C)CCN1C(=O)c2cccc3cc4ccc(-c5ccccc5)cc4c(c23)C1=O | 120 nM | 70 nM | 1860 nM | – | 70 nM | 33 nM | – | 320 nM | 180 nM | 128 nM | 348 nM | 190 nM | –
CN(C)CCN1C(=O)c2cccc3cc4cccc(Cl)c4c(c23)C1=O | 61 nM | 340 nM | 2060 nM | 1.9 | 1780 nM | 120 nM | 8230 nM | 1000 nM | 390 nM | 617 nM | 9000 nM | 710 nM | –
CN(C)CCN1C(=O)c2cccc3cc4ccc(Cl)cc4c(c23)C1=O | 8.2 nM | 58 nM | 64 nM | 18 | 5.1 nM | 48 nM | 771 nM | 85 nM | 17 nM | 7.7 nM | 64 nM | 8 nM | –
CN(C)CCN1C(=O)c2cccc3cc4cc(Cl)ccc4c(c23)C1=O | 9.9 nM | 49 nM | 90 nM | 14 | 7.7 nM | 68 nM | 1540 nM | 140 nM | 100 nM | 7.7 nM | 231 nM | 71 nM | –
CN(C)CCN1C(=O)c2cccc3cc4ccc(I)cc4c(c23)C1=O | 31 nM | 42 nM | 624 nM | 13 | 312 nM | 49 nM | 4790 nM | 130 nM | 40 nM | 52 nM | 176 nM | 59 nM | –
COc1cccc2c3c4c(cccc4cc12)C(=O)N(CCN(C)C)C3=O | 4.8 nM | 120 nM | 52 nM | 21 | 13 nM | 5.4 nM | 806 nM | 30 nM | 9 nM | 18 nM | 52 nM | 67 nM | –
CC(=O)Nc1cccc2c3c4c(cccc4cc12)C(=O)N(CCN(C)C)C3=O | – | – | – | – | – | – | – | – | – | – | – | – | ILS [14]: 109%
CN(C)CCNc1ccc2cc3ccccc3c3c2c1C(=O)N(CCN(C)C)C3=O | 78 nM | 190 nM | 390 nM | 1.7 | 210 nM | 230 nM | 734 nM | 680 nM | 400 nM | 245 nM | 715 nM | 530 nM | –
CN(C)CCN1C(=O)c2cccc3cc4ccc([N+](=O)[O-])cc4c(c23)C1=O | 2.5 nM | 13 nM | 18 nM | 36 | 25 nM | 14 nM | 801 nM | 74 nM | 9.5 nM | 25 nM | 23 nM | 8.7 nM | –
Cc1ccc2cc3ccccc3c3c2c1C(=O)N(CCN(C)C)C3=O | 34 nM | – | 176 nM | 12 | 54 nM | 140 nM | 1360 nM | 120 nM | – | – | 122 nM | – | IC50 (MCF7 [15]): 390 nM; IC50 (WiDr [16]): 60 nM; IC50 (MCF7 [5]): 330 nM; IC50 (L1210 [6]): 68 nM
Cc1ccc2cc3cccc4c3c(c2c1)C(=O)N(CCN(C)C)C4=O | 14 nM | 110 nM | 81 nM | 16 | 41 nM | 90 nM | 1000 nM | 120 nM | 120 nM | 54 nM | 68 nM | 140 nM | –
CNCCN1C(=O)c2cccc3cc4ccc(Cl)cc4c(c23)C1=O | 31 nM | 49 nM | 44 nM | 28 | 5.8 nM | 42 nM | 1430 nM | 64 nM | 51 nM | 14.6 nM | 102 nM | 50 nM | –
CN(C)CCN1C(=O)c2cccc3cc4ccc(NC(=O)C(C)(C)C)cc4c(c23)C1=O | – | – | – | – | – | – | – | – | – | – | – | – | ILS [14]: 105%
COc1ccc2cc3ccccc3c3c2c1C(=O)N(CCN(C)C)C3=O | 81 nM | 350 nM | 182 nM | – | 70 nM | 520 nM | – | 900 nM | 660 nM | 179 nM | 507 nM | 690 nM | –
COc1ccc2cc3cccc4c3c(c2c1)C(=O)N(CCN(C)C)C4=O | 31 nM | 38 nM | 52 nM | 182 | 21 nM | 41 nM | 9100 nM | 61 nM | 40 nM | 52 nM | 78 nM | 52 nM | –
CN(C)CCN1C(=O)c2cccc3cc4cccc(O)c4c(c23)C1=O | 40 nM | 81 nM | 540 nM | 18 | 189 nM | 80 nM | 15400 nM | 270 nM | 100 nM | 189 nM | 1890 nM | 200 nM | –
COc1ccc2c3c4c(cccc4cc2c1)C(=O)N(CCN(C)C)C3=O | 27 nM | 73 nM | 163 nM | <10.3 | 54 nM | 95 nM | – | 130 nM | 65 nM | 54 nM | 543 nM | 120 nM | Cardiotoxicity (Rattus norvegicus): < 2600
CN(C)CCN1C(=O)c2cccc3cc(N)cc(c23)C1=O [AMONAFIDE] | 1100 nM | 1100 nM | – | 30 | – | 1200 nM | 48400 nM | 2200 nM | 1100 nM | – | – | 1800 nM | ILS (Mus musculus [17]): 88%
CN(C)CCN1C(=O)c2cccc3cc4ccccc4c(c23)C1=O [AZONAFIDE] | – | – | – | 44 | – | – | 1980 nM | – | – | – | – | – | ILS (Mus musculus [17]): 79%
COc1cccc2c1C(=O)c1c(O)c3c(c(O)c1C2=O)C[C@@](O)(C(=O)CO)C[C@@H]3O[C@H]1C[C@H](N)[C@H](O)[C@H](C)O1 [DOXORUBICIN] | – | – | – | – | – | – | 10200 nM | – | – | – | – | – | ILS (Mus musculus [18]): 113%; ILS (Mus musculus [19]): 72%
O=C1c2c(O)ccc(O)c2C(=O)c2c(NCCNCCO)ccc(NCCNCCO)c21 [MITOXANTRONE] | – | – | – | 368 | – | – | 7740 nM | – | – | – | – | – | ILS (Mus musculus [17]): 200%
